In ChEMBL document CHEMBL1671767, “Fusidic acid resistance determinants in Staphylococcus aureus clinical isolates” (2010):
Values after ≈ are worked out from the molar mass of the structure shown.

Legend:
Type in all cases: functional
Staphylococcus aureus [1] = experiment: Antibacterial activity against fusidic acid-resistant, methicillin-susceptible Staphylococcus aureus after 16 to 20 hrs by CLSI agar dilution method
Outline: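 Clinical isolates from a Taiwan teaching hospital, 2002–2007. CLSI agar dilution: colonies suspended directly to 0.5 McFarland, and 10^4 CFU/spot applied by Steers replicator to Mueller-Hinton agar containing fusidic acid at 0.03 to 128 μg/ml. Plates incubated 16 to 20 h at 33 to 35°C. S. aureus ATCC 29213 used as control; resistance breakpoint 2 μg/ml.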

Staphylococcus aureus [2] = experiment: Antibacterial activity against Staphylococcus aureus harboring […] and C473S mutations in domain 3 of EF-G encoded by fusA gene after 16 to 20 hrs by CLSI agar dilution method
Outline: (§1)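 Clinical isolates collected at a Taiwanese teaching hospital, 2002–2007. Inoculum was made by direct colony suspension to 0.5 McFarland. 10^4 CFU/spot was applied by Steers replicator onto Mueller-Hinton agar containing fusidic acid at 0.03 to 128 μg/ml. Plates were incubated at 33 to 35°C for 16–20 h. S. aureus ATCC 29213 served as control. Resistance breakpoint was 2 μg/ml.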

Staphylococcus aureus [3] = experiment: Antibacterial activity against fusidic acid-resistant Staphylococcus aureus harboring R76C in domain 1 and H457Y mutation in domain 3 of EF-G encoded by fusA gene after 16 to 20 hrs by CLSI agar dilution method; outline: as §1
Staphylococcus aureus [4] = experiment: Antibacterial activity against fusidic acid-resistant Staphylococcus aureus harboring A376V in domain 2 and L456F mutation in domain 3 of EF-G encoded by fusA gene after 16 to 20 hrs by CLSI agar dilution method; outline: as §1
Staphylococcus aureus [5] = experiment: Antibacterial activity against fusidic acid-resistant Staphylococcus aureus harboring H457Q and L461F mutations in domain 3 of EF-G encoded by fusA gene after 16 to 20 hrs by CLSI agar dilution method; outline: as §1
Staphylococcus aureus [6] = experiment: Antibacterial activity against Staphylococcus aureus harboring P406L mutation in domain 3 of EF-G encoded by fusA gene after 16 to 20 hrs by CLSI agar dilution method; outline: as §1
Staphylococcus aureus [7] = experiment: Antibacterial activity against fusidic acid-resistant Staphylococcus aureus harboring E444K mutation in domain 3 of EF-G encoded by fusA gene after 16 to 20 hrs by CLSI agar dilution method; outline: as §1
Staphylococcus aureus [8] = experiment: Antibacterial activity against methicillin-susceptible Staphylococcus aureus harboring M651I mutation in domain 5 of EF-G encoded by fusA gene after 16 to 20 hrs by CLSI agar dilution method
Outline: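 Agar dilution per CLSI on Mueller-Hinton agar, fusidic acid 0.03 to 128 μg/ml. Inoculum from direct colony suspension adjusted to 0.5 McFarland, 104 CFU/spot applied by Steers replicator. Plates incubated 33 to 35°C for 16 to 20 h. S. aureus ATCC 29213 as control strain; resistance breakpoint 2 μg/ml.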

Staphylococcus aureus [9] = experiment: Antibacterial activity against fusidic acid-resistant Staphylococcus aureus harboring L461K mutation in domain 3 of EF-G encoded by fusA gene after 16 to 20 hrs by CLSI agar dilution method; outline: as §1
Staphylococcus aureus [10] = experiment: Antibacterial activity against fusidic acid-resistant methicillin-susceptible Staphylococcus aureus harboring P404L mutation in domain 3 of EF-G encoded by fusA gene after 16 to 20 hrs by CLSI agar dilution method; outline: as §1
Staphylococcus aureus [11] = experiment: Antibacterial activity against fusidic acid-resistant, methicillin-resistant Staphylococcus aureus after 16 to 20 hrs by CLSI agar dilution method; outline: as §1
Staphylococcus aureus [12] = experiment: Antibacterial activity against fusidic acid-resistant Staphylococcus aureus harboring H457Q mutation in domain 3 of EF-G encoded by fusA gene after 16 to 20 hrs by CLSI agar dilution method; outline: as §1
Staphylococcus aureus [13] = experiment: Antibacterial activity against fusidic acid-resistant Staphylococcus aureus harboring H457Q and L461K mutations in domain 3 of EF-G encoded by fusA gene after 16 to 20 hrs by CLSI agar dilution method; outline: as §1
Staphylococcus aureus [14] = experiment: Antibacterial activity against fusidic acid-resistant Staphylococcus aureus harboring A71V in domain 1 and P404L mutation in domain 3 of EF-G encoded by fusA gene after 16 to 20 hrs by CLSI agar dilution method; outline: as §1
Staphylococcus aureus [15] = experiment: Antibacterial activity against fusidic acid-resistant Staphylococcus aureus harboring H457Y mutation in domain 3 of EF-G encoded by fusA gene after 16 to 20 hrs by CLSI agar dilution method; outline: as §1
Staphylococcus aureus [16] = experiment: Antibacterial activity against Staphylococcus aureus harboring L461S mutation in domain 3 of EF-G encoded by fusA gene after 16 to 20 hrs by CLSI agar dilution method; outline: as §1
Staphylococcus aureus [17] = experiment: Antibacterial activity against fusidic acid-resistant Staphylococcus aureus harboring M16I in domain 1 and H457Y mutation in domain 3 of EF-G encoded by fusA gene after 16 to 20 hrs by CLSI agar dilution method; outline: as §1
Staphylococcus aureus [18] = experiment: Antibacterial activity against Staphylococcus aureus harboring M453I mutation in domain 3 of EF-G encoded by fusA gene after 16 to 20 hrs by CLSI agar dilution method; outline: as §1
Staphylococcus aureus [19] = experiment: Antibacterial activity against Staphylococcus aureus harboring G451V mutation in domain 3 of EF-G encoded by fusA gene after 16 to 20 hrs by CLSI agar dilution method; outline: as §1
Staphylococcus aureus [20] = experiment: Antibacterial activity against fusidic acid-resistant methicillin-resistant Staphylococcus aureus harboring P404L mutation in domain 3 of EF-G encoded by fusA gene after 16 to 20 hrs by CLSI agar dilution method; outline: as §1
Staphylococcus aureus [21] = experiment: Antibacterial activity against methicillin-susceptible Staphylococcus aureus harboring P478S mutation in domain 3 of EF-G encoded by fusA gene after 16 to 20 hrs by CLSI agar dilution method; outline: as §1
Staphylococcus aureus [22] = experiment: Antibacterial activity against fusidic acid-resistant Staphylococcus aureus harboring E444V and L461F mutations in domain 3 of EF-G encoded by fusA gene after 16 to 20 hrs by CLSI agar dilution method; outline: as §1
Staphylococcus aureus [23] = experiment: Antibacterial activity against fusidic acid-resistant Staphylococcus aureus harboring A67T in domain 1 and H457Y mutation in domain 3 of EF-G encoded by fusA gene after 16 to 20 hrs by CLSI agar dilution method; outline: as §1
Staphylococcus aureus [24] = experiment: Antibacterial activity against fusidic acid-resistant Staphylococcus aureus harboring A70V in domain 1 and H457Y mutation in domain 3 of EF-G encoded by fusA gene after 16 to 20 hrs by CLSI agar dilution method; outline: as §1

CC(=O)O[C@H]1C[C@@]2(C)[C@@H](C[C@@H](O)[C@H]3[C@@]4(C)CC[C@@H](O)[C@@H](C)[C@@H]4CC[C@@]32C)/C1=C(\CCC=C(C)C)C(=O)O [FUSIDIC ACID]
MIC50 (Staphylococcus aureus [1]): 8 µg/mL (≈ 15.5 µM) | MIC90 (Staphylococcus aureus [1]): 16 µg/mL (≈ 31 µM) | MIC (Staphylococcus aureus [2]): > 128 µg/mL | MIC (Staphylococcus aureus [3]): > 128 µg/mL | MIC (Staphylococcus aureus [4]): 32 µg/mL (≈ 61.9 µM) | MIC (Staphylococcus aureus [5]): 128 µg/mL (≈ 248 µM) | MIC (Staphylococcus aureus [6]): 16 µg/mL (≈ 31 µM) | MIC (Staphylococcus aureus [7]): 16 µg/mL (≈ 31 µM) | MIC (Staphylococcus aureus [8]): 2 µg/mL (≈ 3.87 µM) | MIC (Staphylococcus aureus [9]): > 128 µg/mL | MIC (Staphylococcus aureus [10]): 16 µg/mL (≈ 31 µM) | MIC50 (Staphylococcus aureus [11]): 32 µg/mL (≈ 61.9 µM) | MIC90 (Staphylococcus aureus [11]): > 128 µg/mL | MIC (Staphylococcus aureus [12]): 8 µg/mL (≈ 15.5 µM) | MIC (Staphylococcus aureus [13]): > 128 µg/mL | MIC (Staphylococcus aureus [14]): 8 µg/mL (≈ 15.5 µM) | MIC (Staphylococcus aureus [15]): 128 µg/mL (≈ 248 µM) | MIC (Staphylococcus aureus [16]): 4 µg/mL (≈ 7.74 µM) | MIC (Staphylococcus aureus [17]): 16 µg/mL (≈ 31 µM) | MIC (Staphylococcus aureus [18]): 8 µg/mL (≈ 15.5 µM) | MIC (Staphylococcus aureus [19]): 8 µg/mL (≈ 15.5 µM) | MIC (Staphylococcus aureus [20]): 8 µg/mL (≈ 15.5 µM) | MIC (Staphylococcus aureus [21]): 8 µg/mL (≈ 15.5 µM) | MIC (Staphylococcus aureus [22]): 32 µg/mL (≈ 61.9 µM) | MIC (Staphylococcus aureus [23]): 128 µg/mL (≈ 248 µM) | MIC (Staphylococcus aureus [24]): > 128 µg/mL
